Results on twelve compounds are retold here after ChEMBL document CHEMBL1177774, “2-Aryl-4,5,6,7-tetrahydro-1,3-benzothiazol-7-ols as a class of antitumor agents selectively active in securin(-/-) cells” (Bioorg Med Chem Lett, 2010).

Common to all, as to format: functional, cell-based
Experiment [1] deals with HCT-116. Briefly: Cytotoxicity against human HCT116 cells after 2 days by sulforhodamine B assay. Conditions: HCT-116, 48 h. The procedure, abridged:
(§1)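 Cells kept in RPMI 1640 with 10% fetal bovine serum and 50 µg/ml gentamicin, 37 °C, humidified, 5% CO2. Plated in 96-well plates; compound dilutions added next day (final 2 nM to 200 µM), then 2 days culture before survival read-out. 10 concentrations, in triplicate (some in duplicate); repeat values agreed on average within 40%.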
(In general: Sulforhodamine B stains cellular protein and so reports cell mass.)

The test system of experiment [2] is HCT-116. Description: Cytotoxicity against human HCT116-D8 securin -/- cells after 2 days by sulforhodamine B assay. The note with it: HCT-116, 48 h. The procedure, abridged:
as §1

Experiment [3] can be described thus: Cytotoxicity against human HCT116-F3 securin -/- cells after 2 days by sulforhodamine B assay. Conditions: 48 h. The gist of the method:
as §1

In experiment [4] the test system is MCF-10A. Briefly: Cytotoxicity against human MCF10A cells after 2 days by sulforhodamine B assay. The note with it: 48 h. The procedure, abridged:
as §1

The test system of experiment [5] is MCF7. Description: Cytotoxicity against human MCF7 cells after 2 days by sulforhodamine B assay. Conditions: MCF7, 48 h. The procedure, abridged: as §1
Experiment [6] deals with MDA-MB-361. Description: Cytotoxicity against human MDA-MB-361 cells after 2 days by sulforhodamine B assay. Conditions: MDA-MB-361, 48 h. The gist of the method: as §1

As usually defined, the IC50 is the midpoint of a concentration-inhibition curve. Higher therefore signals lower potency. Turning to `OC1CNCc2nc(-c3ccc(N4CCCC4)cc3)sc21` (stereo unspecified), the IC50 amounted to 25000 nM in experiment [1]; 730 nM in experiment [2]; 1070 nM in experiment [3]; 27800 nM in experiment [4]; 1530 nM in experiment [5]; 140 nM in experiment [6].
As to `CN(C)c1ccc(-c2nc3c(s2)C(O)CNC3)c(CO)c1` (stereo unspecified), the IC50 in experiment [1] was over 100000 nM; in experiment [2], 100 nM; in experiment [3], 100 nM; in experiment [4], 70000 nM; in experiment [5] it was 31 nM; in experiment [6] it was 22 nM.
As for `CN(C)c1ccc(-c2nc3c(s2)C(O)CCC3)cc1` (stereo unspecified), the IC50 in experiment [1] was over 150000 nM; in experiment [2], 1500 nM; in experiment [3], 3000 nM; in experiment [4], over 150000 nM; in experiment [5], 1170 nM; in experiment [6], 830 nM.
As for `CN(C)c1ccc(-c2nc3c(s2)[C@H](O)CCC3)cc1`, the IC50 in experiment [1] is 114000 nM; in experiment [2], 850 nM; in experiment [3] it was 1430 nM; in experiment [4], over 100000 nM; in experiment [5], 1450 nM; in experiment [6], 200 nM.
Consider `CN(C)c1ccc(-c2nc3c(s2)[C@@H](O)CCC3)cc1`, for which the IC50 is over 100000 nM in experiment [1]; 20000 nM in experiment [2]; 46000 nM in experiment [3]; over 100000 nM in experiment [4]; 3300 nM in experiment [5].
With `Cc1cc(N(C)C)ccc1-c1nc2c(s1)[C@H](O)CCC2`, the concentration for half-maximal inhibition (IC50) in experiment [1] is over 100000 nM; in experiment [2] it was 270 nM; in experiment [3] it was 230 nM; in experiment [4] it was over 100000 nM; in experiment [5] it was 730 nM; in experiment [6] it was 83 nM.
Take `OCc1cc(N2CCCC2)ccc1-c1nc2c(s1)C(O)CNC2` (stereo unspecified): the IC50 in experiment [1] was over 100000 nM; in experiment [2], 70 nM; in experiment [3], 60 nM; in experiment [4] it was over 100000 nM; in experiment [5], 13 nM; in experiment [6] it was 20 nM.
As to `OC1CCCc2nc(-c3ccc(N4CCCC4)cc3)sc21` (stereo unspecified), the IC50 was over 100000 nM in experiment [1]; 1530 nM in experiment [2]; 2800 nM in experiment [3]; over 100000 nM in experiment [4]; 8700 nM in experiment [5]; 200 nM in experiment [6].
Consider `CN(C)c1ccc(-c2nc3c(s2)C(O)CCC3)c(CO)c1` (stereo unspecified), for which the IC50 in experiment [1] was 78000 nM; in experiment [2], 60 nM; in experiment [3], 60 nM; in experiment [4] it was over 100000 nM; in experiment [5], 360 nM; in experiment [6], 420 nM.
As to `OCc1cc(N2CCCC2)ccc1-c1nc2c(s1)C(O)CCC2` (stereo unspecified), the IC50 in experiment [1] was determined as 21000 nM; in experiment [2], 42 nM; in experiment [3] it was 44 nM; in experiment [4], 17000 nM; in experiment [5] it was 56 nM; in experiment [6], 32 nM.
As to `CN(C)c1ccc(-c2nc3c(s2)C(O)CNC3)cc1` (stereo unspecified), the IC50 in experiment [1] turned out to be 121000 nM; in experiment [2], 1330 nM; in experiment [3], 1630 nM; in experiment [4] it was 70200 nM; in experiment [5] it was 1600 nM; in experiment [6], 170 nM.
Take `Cc1cc(N(C)C)ccc1-c1nc2c(s1)[C@@H](O)CCC2`: the IC50 is 127000 nM in experiment [1]; 560 nM in experiment [2]; 1160 nM in experiment [3]; over 100000 nM in experiment [4]; 2150 nM in experiment [5]; 160 nM in experiment [6].
